This note sets out measurements from ChEMBL document CHEMBL4334446, “Evaluating the effects of fluorine on biological properties and metabolic stability of some antitubulin 3-substituted 7-phenyl-pyrroloquinolinones” (Eur J Med Chem, 2019).

Data set [1] is described as follows: Growth inhibition of human DND41 cells incubated for 72 hrs by MTT assay. The settings on record: DND41, 72 h. The data set is classed as functional. The essentials: (§1)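 Leukemia lines were grown in RPMI-1640; the CEM^Vbl-100 medium also contained 100 ng/mL vinblastine. Cells were seeded at 8 × 10³ per well and left 18 h at 37 °C, 5% CO2. Medium was then replaced with fresh medium holding graded compound concentrations (DMSO stocks), in triplicate, for 72 h. Viability was read by MTT, and GI50 = concentration inhibiting proliferation 50%.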

The subject of the next data set is Jurkat. Nature of the data set: Growth inhibition of human Jurkat cells incubated for 72 hrs by MTT assay. Type of data set: functional. The essentials: as §1
On the technique in general: Tetrazolium assays rely on reduction of a dye to a coloured formazan, in cell work by metabolically active cells.

In a further data set the test system is HL-60. Nature of the data set: Growth inhibition of human HL60 cells incubated for 72 hrs by MTT assay. Type of data set: functional. The settings on record: HL-60, 72 h. The essentials: as §1
The next data set relates to RS4-11. Nature of the data set: Growth inhibition of human RS4:11 cells incubated for 72 hrs by MTT assay. The data set is classed as functional. The settings on record: RS4-11, 72 h. The essentials: as §1
The subject of another data set is MCF7. Briefly: Growth inhibition of human MCF7 cells incubated for 72 hrs by MTT assay. The data set is classed as functional. The settings on record: MCF7, 72 h.
Another data set relates to MDA-MB-231. Nature of the data set: Growth inhibition of human MDA-MB-231 cells incubated for 72 hrs by MTT assay. Type of data set: functional. The settings on record: MDA-MB-231, 72 h.
The subject of a further data set is MDA-MB-468. Nature of the data set: Growth inhibition of human MDA-MB-468 cells incubated for 72 hrs by MTT assay. The settings on record: MDA-MB-468, 72 h. Type of data set: functional.
A further data set relates to HeLa. Nature of the data set: Growth inhibition of human HeLa cells incubated for 72 hrs by MTT assay. The data set is classed as functional.
For the next data set, the system named is HT-29. Nature of the data set: Growth inhibition of human HT-29 cells incubated for 72 hrs by MTT assay. Type of data set: functional. Conditions: HT-29, 72 h.
The nature of data set [2]: Growth inhibition of human PBL cells incubated for 72 hrs by MTT assay. The data set is classed as cell-based. The settings on record: PBL cells (peripheral blood lymphocytes). The essentials: (§2)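 PBL from healthy donors were isolated on a Lymphoprep gradient, held overnight in RPMI-1640 with 10% FBS, and the non-adherent cells resuspended at 5 × 10^5 cells/mL. Proliferating cultures got 2.5 µg/mL PHA; resting cultures got none. Compound was added at several concentrations for 72 h and viability read by MTT. GI50 reported as mean ± SEM of three experiments.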

The nature of data set [3]: Growth inhibition of PHA-stimulated human PBL cells incubated for 72 hrs by MTT assay. The data set is classed as cell-based. The settings on record: PHA-stimulated PBL cells (peripheral blood lymphocytes). The essentials:
as §2

In a further data set the test system is CCRF-CEM. Nature of the data set: Growth inhibition of human CEM cells incubated for 72 hrs by MTT assay. The data set is classed as functional. The essentials: as §1
Data set [4] is described as follows: Growth inhibition of multidrug-resistant human CEM/VBL100 cells incubated for 72 hrs by MTT assay. The data set is classed as functional. Conditions: CEM/VBL100, 72 h. The essentials:
as §1

Another data set addresses Tubulin (Bos taurus, UniProt Q6B856+Q862L2+Q862F3). Briefly: Inhibition of bovine brain tubulin polymerization preincubated for 15 mins followed by GTP addition and measured for 20 mins by turbidimetry-based spectrophotometric method. The essentials:
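Bovine brain tubulin (10 µM) was preincubated with varying compound concentrations in 0.8 M monosodium glutamate, pH 6.6, for 15 min at 30 °C, then cooled to 0 °C. GTP was added to 0.4 mM final and the mix warmed to 30 °C. Turbidity was followed at 350 nm. IC50 = concentration inhibiting extent of assembly 50% after 20 min.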

The target of the next data set is Tubulin (Bos taurus) (UniProt Q6B856+Q862L2+Q862F3). Briefly: Inhibition of [3H]colchicine binding to bovine brain tubulin at 5 uM relative to control. The essentials:
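Bovine brain tubulin at 1 µM was incubated with 5 µM [3H]colchicine and the test compound at 5 µM. Inhibition of colchicine binding was measured relative to a control.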

In data set [5] the test system is B16-BL6. Nature of the data set: Growth inhibition of mouse B16-BL6 cells incubated for 72 hrs by MTT assay. Type of data set: functional. The settings on record: B16-BL6, 72 h.
Data set [6] deals with B16-BL6. Briefly: Antitumour activity against mouse B16-BL6 cells allografted in C57BL/6 mouse assessed as reduction in tumor mass at 7.5 mg/kg, ip administrated every other day relative to control. The data set is classed as functional. The essentials: (§3)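 Male C57BL/6 mice (six weeks old) got 2.5×10^5 BL6-B16 murine melanoma cells s.c. in the dorsolateral flank, in PBS. Once tumors were measurable (about 100 mm³), mice were randomized and given drug i.p. every other day in 50 µL DMSO. Vehicle (DMSO) group served as control. Tumor volume = (D × d²)/2; tumor weight taken at end. 5 animals per group, mean ± SEM.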

Data set [7] relates to B16-BL6. Briefly: Antitumour activity against mouse B16-BL6 cells allografted in C57BL/6 mouse assessed as reduction in tumor mass at 3 mg/kg, ip administrated every other day relative to control. The data set is classed as functional. The essentials:
as §3

Data set [8] in a line: Toxicity in C57BL/6 mouse allografted with mouse B16-BL6 cells assessed as change in body weight at 3 to 7.5 mg/kg, ip administrated every other day. Conditions: in vivo. The data set is classed as organism-based. The essentials:
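Male six-week-old C57BL/6 mice were given BL6-B16 murine melanoma cells subcutaneously in the dorsolateral flank in PBS. Once tumours reached about 100 mm³, mice were randomised and dosed intraperitoneally every other day with 3.0 or 7.5 mg/kg in DMSO, or vehicle alone. Body weight change was followed; 5 animals per group, mean ± SEM.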

The nature of data set [9]: Metabolic stability in human liver microsomes assessed as parent compound decline at 10 uM incubated for 60 mins in presence of NADPH by HPLC analysis. Type of data set: ADME, Microsome. The settings on record: read-out: Drug degradation. The essentials: (§4)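 Compound (10 µM) was incubated 0 or 60 min at 37 °C with pooled HLMs (1 mg/mL), with or without 1 mM NADPH, or in buffer only (0.1 M KH2PO4 pH 7.4). Reactions were stopped with ice-cold acetonitrile. Remaining parent was measured by HPLC-fluorescence relative to 0 min; mean ± SD, n = 3.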

Data set [10] in a line: Selectivity ratio of GI50 for human PBL cells to GI50 for human Jurkat cells incubated for 72 hrs by MTT assay. The essentials:
(§5)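 Leukemia cells (CEM, DND-41, Jurkat) were grown in RPMI-1640 at 8×10³ cells/well and left 18 h. Donor PBL were gradient-separated, held overnight in RPMI-1640/10% FBS, and non-adherent cells set at 5×10^5 cells/mL without PHA (resting). Both were exposed 72 h to graded concentrations, read by MTT. The ratio is PBL GI50 over leukemia GI50.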

Data set [11] in a line: Metabolic stability in human liver microsomes assessed as parent compound decline at 10 uM incubated for 60 mins in absence of NADPH by HPLC analysis. The data set is classed as ADME, Microsome. The settings on record: read-out: Drug degradation. The essentials: as §4
A general note: Liver microsomes are vesicles of endoplasmic reticulum, rich in cytochrome P450 enzymes.

A short description of data set [12]: Selectivity ratio of GI50 for human PBL cells to GI50 for human DND41 cells incubated for 72 hrs by MTT assay. The essentials: as §5
Data set [13] can be described thus: Selectivity ratio of GI50 for human PBL cells to GI50 for human CEM cells incubated for 72 hrs by MTT assay. The data set is classed as functional. The essentials: as §5
The nature of data set [14]: Selectivity ratio of GI50 for PHA-stimulated human PBL cells to GI50 for human Jurkat cells incubated for 72 hrs by MTT assay. The essentials:
(§6)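 Leukemia cells (CEM, DND-41, Jurkat) were grown in RPMI-1640 at 8×10³ cells/well and left 18 h. Donor PBL were gradient-separated, held overnight, and non-adherent cells set at 5×10^5 cells/mL with 2.5 µg/mL PHA. Both were exposed 72 h at 37 °C to graded compound concentrations, read by MTT. The ratio is PBL GI50 over leukemia GI50.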

Data set [15] can be described thus: Selectivity ratio of GI50 for PHA-stimulated human PBL cells to GI50 for human DND41 cells incubated for 72 hrs by MTT assay. The essentials: as §6
Data set [16] in a line: Selectivity ratio of GI50 for PHA-stimulated human PBL cells to GI50 for human CEM cells incubated for 72 hrs by MTT assay. The essentials: as §6
In data set [17] the test system is B16-BL6. Nature of the data set: Antitumour activity against mouse B16-BL6 cells allografted in C57BL/6 mouse assessed as reduction in tumor mass at 30 mg/kg, ip administrated every other day relative to control. The data set is classed as functional. The essentials:
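Six-week-old male C57BL/6 mice received BL6-B16 murine melanoma cells subcutaneously in the dorsolateral flank, suspended in PBS. Once tumors reached about 100 mm³, the mice were randomised and dosed intraperitoneally every other day, with the drug dissolved in DMSO; controls received DMSO vehicle. Tumors were measured in two dimensions, V=(D x d²)/2, and weighed at the end. Five mice per group; mean ± SEM.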

Turning to `O=C(c1ccccc1)n1ccc2c3c(=O)cc(-c4cccc(F)c4)[nH]c3ccc21`, the GI50 in data set [1] was found to be 0.0102 µM; in the data set on Jurkat, 0.0324 µM; with HL-60, 0.0151 µM; in the data set with RS4-11, 0.056 µM; with MCF7 it was 0.103 µM; with MDA-MB-231, 0.454 µM. The GI50 worked out at 0.871 µM in the data set on MDA-MB-468; 0.0133 µM in the data set with HeLa; 0.402 µM in the data set with HT-29; 0.044 µM in the data set on CCRF-CEM; 0.036 µM in data set [4]; 0.018 µM in the data set with B16-BL6 [5]. The GI50 at 72 h in data set [2] was 45.6 µM; in data set [3] it was 17.6 µM. For the same compound, the IC50 on Tubulin is 0.38 µM. This compound also registered an inhibition at Tubulin (Bos taurus) of 70%. For the same compound, the inhibition in vivo at 7.5 mg/kg with B16-BL6 [6] worked out at 58.4%. Besides, the inhibition in vivo at 3 mg/kg in the data set on B16-BL6 [7] was found to be 16.7%. Moreover, the Activity entry in data set [8] is “Non-Toxic”. Besides, the metabolised at 1 h, 10 µM in data set [9] and in data set [11] was 20% each time. Besides, the RatioGI50 in data set [10], in data set [12], in data set [13], in data set [14], in [15] and in [16] was 10000 - 30000 throughout.
With `COc1ccc(/C=C\c2cc(OC)c(OC)c(OC)c2)cc1OP(=O)(O)O` [FOSBRETABULIN DISODIUM], in the data set with B16-BL6 [17], the inhibition in vivo at 30 mg/kg is 31.3%.

The GI50 is the concentration that inhibits growth by half. As usually defined, the IC50 is the concentration that inhibits the measured activity by half. A high value points to lower potency. By inhibition is commonly meant the drop in the measured response relative to a control, in per cent. A word on the inhibition in vivo: it is the drop in the measured response relative to a control, in per cent.
